High-throughput results from PubChem.
A selection: hits, their analogues and other compounds. The true share with any hit is near 3.5%.
MrgX1 antag = blocks BAM8-22 activation of human MrgX1 receptor; B-score at 10 µM; MRGX1-HEK293 calcium flux, Fluo-4, BAM8-22 antagonism; stronger effect = lower value; hit rate 1.3% among 310,000;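 active = calcium-response B-score plate-corrected more than 3 library SD below zero, starting fluorescence within 5 deviations, no agonist response on first addition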;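 also: peak minus trough fluorescence over baseline after final BAM8-22 challenge near maximal dose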
Target sequence (Q96LB2 whole entry, looked up): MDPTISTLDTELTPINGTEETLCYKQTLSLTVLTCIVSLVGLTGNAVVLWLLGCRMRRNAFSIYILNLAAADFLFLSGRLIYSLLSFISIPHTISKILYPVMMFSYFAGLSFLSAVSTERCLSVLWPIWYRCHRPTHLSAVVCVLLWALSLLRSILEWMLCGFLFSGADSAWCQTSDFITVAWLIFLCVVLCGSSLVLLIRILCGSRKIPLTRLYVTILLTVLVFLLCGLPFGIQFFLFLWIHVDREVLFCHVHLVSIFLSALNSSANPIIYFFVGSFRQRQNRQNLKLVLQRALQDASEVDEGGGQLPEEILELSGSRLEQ
MrgX1 agonist = human MrgX1 receptor agonism, primary screen | Q96LB2 | MrgX1-HEK293 cells, Fluo-4 calcium fluorescence, agonist mode; stronger effect = higher value | B-score at 10 µM | hit rate 0.44% among 310,000 | AID 588627;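 active = calcium response B-score plate-corrected fluorescence ratio at least 3 library SD, with starting fluorescence B-score inside 5 SD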
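Material: MrgX1-expressing HEK293 cells / Dosing: compound as first of three additions / Incubation: overnight seeding, then 1 h dark dye loading / Signal: Fluo-4 NW calcium fluorescence / Evaluation: B-scored fluorescence response ratio / Benchmarks: positive and negative control wells on each plate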
MrgX1 PAM = human MrgX1 positive allosteric modulation, primary screen; AID 588675; MrgX1-HEK293, Fluo-4 calcium flux, FDSS; stronger effect = higher value; B-score at 10 µM; hit rate 0.63% among 310,000;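 active = plate-corrected calcium response at least 3 library SD above typical, normal starting fluorescence, not activating the receptor alone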;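 also: compound read alongside a low EC10 to EC30 dose of BAM8-22 agonist; peak minus trough fluorescence over baseline measured at the second addition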
RGS4 pot = RGS4 potentiation or activation; HEK293 M3R/inducible RGS4, carbachol calcium flux Fluo4; stronger effect = lower value; B-score at 10 µM; hit rate 0.92% among 310,000;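 active = B-score of the integrated calcium signal more than 4 SD below the library mean, with starting fluorescence not abnormally high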;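 also: negative B-score means reduced calcium response which marks RGS4 activation or potentiation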
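System – HEK293 FlpIn-TREx cells, stable M3R, doxycycline-inducible RGS4 · Reagent – ECmax carbachol challenge · Times – compound preincubation 20 min at room temperature before agonist · Technique – Fluo4 fluorescence kinetic imaging of calcium · Measure – B score of integrated Fluo4 ratio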
RGS4 block = human RGS4 inhibition; HEK293 M3R/RGS4 inducible, Fluo-4 calcium flux; stronger effect = higher value; triggered by carbachol at its EC20; hit rate 0.45% among 310,000; P49798; AID 463165; B-score at 10 µM;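 active = B-score, a plate-corrected calcium signal, over three deviations above library mean, with baseline fluorescence within five deviations of library mean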;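 also: RGS4 expression induced by doxycycline in cells with stable M3 receptor; B-score is computed from the integrated fluorescence ratio over baseline after carbachol; higher B-score means a larger calcium signal and so more RGS4 inhibition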
Target sequence (P49798 whole entry, looked up): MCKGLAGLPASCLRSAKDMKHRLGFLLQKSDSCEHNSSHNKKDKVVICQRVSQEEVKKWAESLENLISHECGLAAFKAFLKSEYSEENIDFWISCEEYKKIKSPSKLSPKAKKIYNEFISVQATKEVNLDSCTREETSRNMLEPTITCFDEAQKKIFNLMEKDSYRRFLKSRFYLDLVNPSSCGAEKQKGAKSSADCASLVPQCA
An asterisk follows results filed as active; i = inactive; . = no result given.

SMILES	MrgX1 antag	MrgX1 agonist	MrgX1 PAM	RGS4 pot	RGS4 block
Cc1cccc[n+]1C1C(c2ccccc2)C(C#N)=C(C(=C=[N-])C#N)NC1(O)C1CC1 (stereo not given)	i	43*	i	i	i
Cc1cc(C)nc(/N=C(\N)Nc2ccc(F)c([N+](=O)[O-])c2)n1	i	38*	i	i	i
Cc1nn(-c2ccccc2)c2nc(C(F)(F)F)[nH]c(=O)c12	i	i	i	i	i
CCCOC(=O)c1c(NC(=O)/C=C/c2cnn(C)c2C)sc(C(=O)OC)c1C	i	i	i	i	i
C=CCn1c(SCC(=O)c2cc(C)n(C(C)COC)c2C)nc2sc(C)c(C)c2c1=O (stereo not given)	i	i	i	-7.5*	i
Cn1c(C(=O)O)cnc1Sc1ncc(C(F)(F)F)cc1Cl	i	i	i	i	i
CC(C)CCNc1nc(N)c([N+](=O)[O-])c(NCCO)n1	i	i	i	i	i
O=C(CCc1nc2sc3c(c2c(=O)[nH]1)CCCC3)N1CCN(c2ccccc2)CC1	-7.2*	i	i	i	i
CCCCn1c(N)c(N(CCOC)C(=O)CN2c3ccccc3CC2C)c(=O)[nH]c1=O (stereo not given)	i	i	i	i	i
CN(CCOc1ccccc1)CC(=O)Nc1ccc(Br)cc1F	i	i	i	i	i
CCn1c(SCC(=O)Nc2ccc(N3CCOCC3)cc2)nnc1-c1ccncc1	i	i	i	i	i
CC1=C(C(=O)OC(C)C)C(c2cccc([N+](=O)[O-])c2)n2c(cc(=O)[nH]c2=S)N1 (stereo not given)	i	i	i	i	i
CN1CCN(CCCNC(=O)c2ccc(/C=C3\Sc4ccccc4N(Cc4ccc(F)cc4)C3=O)cc2)CC1	.	.	.	-7.5*	i
Cc1ccc(C(=O)NC2CCCCC2)cc1	i	i	i	i	i
CCCCOc1ccc(C(O)(CC)CCN2CCOCC2)cc1 (stereo not given)	-6.3*	i	i	i	i
COc1cc(C2C(C#N)=C(N)OC3=C2C(=O)CC(C)(C)C3)c([N+](=O)[O-])cc1OC (stereo not given)	i	29*	i	i	i
COCc1cc(C)nc2sc(C(=O)Nc3cccc(OC)c3)c(N)c12	i	i	i	i	i
Cc1ccc(NC(=O)C2CCCN2c2nn3c(=O)cc(C)nc3s2)cc1 (stereo not given)	i	i	i	i	i
Fc1ccc(C2c3[nH]c4ccccc4c3CCN2CCCn2cccn2)cc1 (stereo not given)	i	i	i	i	i
CCOC(=O)c1cnc(-c2ccccc2)nc1N(C)C	i	i	i	i	i
CCn1nc(C)cc1-c1nnc(Sc2ncc([N+](=O)[O-])s2)n1C	i	38*	i	-7.9*	i
CCOc1ccc(NC(=O)Cc2ccc(NC3=NC4CS(=O)(=O)CC4S3)cc2)cc1 (stereo not given)	i	i	i	i	i
Cc1csc(=O)n1CCC(=O)OCC(=O)Nc1cccc(C#N)c1	i	i	i	i	i
O=[N+]([O-])c1c(NCc2ccccc2)cc(N2CCc3ccccc3C2)c2nonc12	-6*	i	i	i	i
COc1cc2[nH]c(=O)n(CCCCCC(=O)N3CC=C(c4ccccc4)CC3)c(=O)c2cc1OC	i	i	i	-8.8*	i
SMILES	MrgX1 antag	MrgX1 agonist	MrgX1 PAM	RGS4 pot	RGS4 block
COc1ccc(-c2[nH]ncc2CN2CCN(c3ccc(F)cc3)CC2)cc1	i	i	i	i	i
CCNc1c(NS(=O)(=O)c2ccc(OC)cc2)c(=O)oc2ccccc12	i	i	i	i	i
O=C(N/N=C/c1ccco1)c1cccc(S(=O)(=O)Nc2ccccc2Cl)c1	i	i	i	i	i
CCOC(=O)c1sc2cc([N+](=O)[O-])cc(SCC(=O)OC)c2c1N	-5.7*	i	i	i	i
COc1cccc(-c2nc(N3CCC(C)CC3)c3ccccc3n2)c1O	i	i	i	-7.1*	i
Cc1ccc(F)cc1CNC(=O)C1CCC(=O)N(CCCN2CCCC2=O)C1 (stereo not given)	i	i	i	i	i
C=CC[n+]1c(-c2ccc(C)cc2)csc1Nc1c(C)n(C)n(-c2ccccc2)c1=O	i	i	i	-7.9*	i
CC1CCC(C(C)C)C(OC(=O)C[n+]2cc(-c3ccc(Cl)cc3)n3c2CCC3)C1 (stereo not given)	-7*	i	i	i	i
CN1C(=O)/C(=C/c2ccccc2OCc2ccc(F)cc2)N(C)C1=S	-5.2*	i	i	-9.6*	i
CCN1/C(=C/C=C/c2sc3ccccc3[n+]2CC)Sc2ccccc21	-4.6*	i	i	-7*	i
Cc1nn2c(N3CCCC3)cc(C(C)C)nc2c1-c1ccccc1	i	i	i	-7.1*	i
CCCc1cc(C(=O)Nc2ccc(C(=O)c3ccccc3)cc2)n(C)n1	i	i	i	i	i
N#C/C(=C/c1ccc(N2CCOCC2)o1)c1ccc(Br)cc1	i	39*	i	i	i
C=CC[n+]1c(-c2ccc(Cl)cc2Cl)csc1Nc1c(C)n(C)n(-c2ccccc2)c1=O	i	28*	i	i	i
COCCN1C(=O)N(c2cccc(C)c2)C(=O)C1CC(=O)Nc1cc(OC)cc(OC)c1 (stereo not given)	i	i	i	i	i
COCCCNc1oc(COc2ccc(Cl)cc2Cl)nc1C#N	i	i	i	i	i
CCC1=NN2C(=N)/C(=C/c3c(C)nn(-c4ccccc4)c3Cl)C(=O)N=C2S1	i	30*	i	i	i
CC(C)N(CCNC(=O)c1ccc(CS(=O)(=O)c2c(Cl)cccc2Cl)o1)Cc1ccccc1	i	i	i	i	i
CC1CCN(C(=O)C2CCCN(S(=O)(=O)c3ccc4c(c3)CC(C)N4C(=O)C3CC3)C2)CC1 (stereo not given)	i	i	i	i	i
Cn1c(-c2c(N)n(C3CCCC3)c3nc4ccccc4nc23)nc2ccccc21	-7.4*	i	i	-9*	i
COc1cccc(/C=C(\C#N)c2nc3ccccc3[nH]2)c1OCC(=O)O	i	i	i	i	i
O=C(NC1CCCc2ccccc21)N[C@@H](Cc1ccccc1)C(=O)O (stereo not given in full)	i	i	i	i	i
COc1ccc(CC(=O)NNC(=O)c2nn(Cc3ccccc3)c(=O)c3ccccc23)cc1OC	i	i	i	i	i
CCN(CC)c1ccc(/C=C(/C#N)c2nc3ccc(C)cc3[nH]2)c(OC(C)C)c1	i	40*	i	i	i
